Only a selection was taken, and hits are over-represented in it overall.
ABCG2 block = inhibitors of human ABCG2 transporter, ABCB1 counter-screen. Q9UNQ0. IgMXP3 cells, JC-1 efflux, flow cytometry. inhibition, % at 6.6 µM. 190,000 tested, 0.1% active. AID 1325;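 active = inhibition above 80%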;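 note: 0% = DMSO and 100% = nicardipine control wells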
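Incubation: cells with compound and JC-1, 10 min at 25 °C, rotating, no wash / Test system: IgMXP3 (ABCG2) plus far-red-tagged CCRF-Adr (ABCB1) cells / Compound dosing: one concentration, 6.6 µM final / Also added: JC-1 fluorescent substrate / Evaluation: efflux inhibition in percent versus controls / Detection: flow cytometry, 530 nm JC-1 signal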
ABCB1 block = human ABCB1 inhibition, ABCG2 as counter-screen | P08183 | CCRF-Adr cells, JC-1 efflux, flow cytometry | inhibition, % at 6.6 µM | 190,000 tested, 0.067% active; in the data active = inhibition above about 40%;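 note: 0% = vehicle and 100% = reference inhibitor; higher value means more JC-1 retained so stronger ABCB1 efflux block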
Target sequence (P08183 whole entry, looked up): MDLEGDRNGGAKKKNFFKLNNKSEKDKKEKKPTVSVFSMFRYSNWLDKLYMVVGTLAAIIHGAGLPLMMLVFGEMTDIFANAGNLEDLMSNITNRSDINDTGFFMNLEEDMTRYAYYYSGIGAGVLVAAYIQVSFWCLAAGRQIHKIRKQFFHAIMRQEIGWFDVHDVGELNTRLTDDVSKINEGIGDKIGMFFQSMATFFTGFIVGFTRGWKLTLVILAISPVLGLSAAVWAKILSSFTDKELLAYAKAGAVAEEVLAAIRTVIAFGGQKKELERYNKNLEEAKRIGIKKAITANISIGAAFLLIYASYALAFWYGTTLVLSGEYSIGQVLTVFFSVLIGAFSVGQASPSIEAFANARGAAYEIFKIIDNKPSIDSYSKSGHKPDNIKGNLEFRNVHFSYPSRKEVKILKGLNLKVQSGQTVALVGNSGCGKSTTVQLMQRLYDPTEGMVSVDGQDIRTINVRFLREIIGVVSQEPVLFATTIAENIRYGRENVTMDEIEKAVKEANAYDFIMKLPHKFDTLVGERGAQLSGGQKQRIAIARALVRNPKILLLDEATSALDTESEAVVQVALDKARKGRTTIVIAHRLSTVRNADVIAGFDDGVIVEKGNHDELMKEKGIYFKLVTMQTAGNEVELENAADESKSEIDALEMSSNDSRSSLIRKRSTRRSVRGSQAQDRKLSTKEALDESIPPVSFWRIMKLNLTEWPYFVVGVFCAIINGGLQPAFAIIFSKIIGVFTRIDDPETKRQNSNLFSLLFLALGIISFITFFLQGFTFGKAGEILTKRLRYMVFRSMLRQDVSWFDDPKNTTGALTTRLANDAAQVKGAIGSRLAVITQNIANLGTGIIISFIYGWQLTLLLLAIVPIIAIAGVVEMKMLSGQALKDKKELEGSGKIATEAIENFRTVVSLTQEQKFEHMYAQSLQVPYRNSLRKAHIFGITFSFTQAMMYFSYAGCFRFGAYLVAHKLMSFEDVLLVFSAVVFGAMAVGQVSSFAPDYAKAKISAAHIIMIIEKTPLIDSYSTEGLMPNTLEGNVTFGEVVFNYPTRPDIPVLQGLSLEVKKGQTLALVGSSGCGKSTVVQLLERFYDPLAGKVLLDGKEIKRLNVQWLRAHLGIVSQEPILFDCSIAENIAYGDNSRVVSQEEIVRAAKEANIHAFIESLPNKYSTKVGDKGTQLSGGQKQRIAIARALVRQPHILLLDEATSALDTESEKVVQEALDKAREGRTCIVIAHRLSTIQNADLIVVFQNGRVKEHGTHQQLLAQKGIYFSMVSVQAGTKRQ
Calb biofilm kill = mixture kills Candida albicans biofilm cells; C. albicans biofilm persisters + clotrimazole, fluorescence viability; primary screen in compound mixtures of four per well; inhibition, % at 7.6 µM; 120,000 tested, 0.02% active;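 active = inhibition above 30.3% in the primary screen of four-compound pools, then above 30% when the compound was retested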;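 note: compounds exposed to preformed 24 h biofilms for 48 h; 0% = untreated biofilm control and 100% = clotrimazole plus chlorhexidine kill blank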
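System: C. albicans CAF4-2 wild-type biofilms; Medium: RPMI/MOPS medium, pH 7.0; Reagent: Clotrimazole, 50 µg/mL; Times: biofilm formation 24 h, compound exposure 48 h, 37 °C; Detection: 2-h Alamar Blue fluorescence, 535/590 nm excitation/emission; Evaluation: percent inhibition of biofilm viability.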
ROMK primary = modulates human ROMK potassium channel activity; Tet-inducible ROMK, thallium flux fluorescence; actives lie on both sides; B-score at 10 µM; 130,000 tested, 2% active; AID 1918;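 active = signal ratio slope over the read window, or its plate-corrected B-score, at least 3 SD from the plate mean, either direction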;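 note: B-score of the F/F0 ratio slope over 7 to 12 s after thallium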
zfTRPN1 agonist = agonists of zebrafish TRPN1 channel. activation, % at 3 µM. AID 1424. HEK293 zebrafish TRPN1-YFP, Fluo-8 calcium fluorescence; 100% = response to 87 µM carbachol. 220,000 tested, 0.18% active;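 active = activation above its plate's cutoff, the mean activation of test wells on that plate plus 3 SD, cut at about 19% in these data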;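 note: 0% = DMSO alone and 100% = 87 µM carbachol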
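Material: zebrafish TRPN1-YFP in HEK293 cells. Doses: one dose of 3 µM, 0.3% DMSO. Incubation: dye 1 h 37 °C plus 30 min RT. Measured by: intracellular calcium fluorescence with Fluo-8.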
TRPML3 ag = activates the human TRPML3 channel; Q8TDD5; HEK293 TRPML3-YFP, Fluo-8 calcium fluorescence; 100% = the carbachol control signal; activation, % at 3 µM; 220,000 tested, 0.29% active; AID 1448;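 active = activation above its plate's cutoff, the mean activation of the plate's test wells plus 3 SD, cut at about 12% in these data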;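 note: 0% = DMSO only wells and 100% = carbachol wells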
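Material: HEK293 cells stably carrying human TRPML3-YFP; compound dosing: single dose, 3 µM final nominal compound, 0.3% DMSO final; incubation: 1-h 37 °C dye load, 5-s basal, 120-s post-compound reads; technique: Fluo-8 intracellular calcium fluorescence, excitation 470-495 nm, emission 515-575 nm; read-out basis: percent activation from peak-to-basal fluorescence ratio, scaled between DMSO and carbachol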
ABCB1 confirm = inhibits human ABCB1 efflux, confirmed at single point | shares compounds with ABCG2 block | CCRF-Adr cells, JC-1 efflux, flow cytometry | inhibition, % at 6.6 µM | 270 tested, 7% active;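 active = inhibition of pump activity above 50%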;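 note: 0% = DMSO and 100% = nicardipine full pump inhibition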
ABCG2 single pt = inhibits human ABCG2 efflux, confirmed at single point; shares compounds with ABCG2 block; IgMXP3 cells, JC-1 efflux, flow cytometry; inhibition, % at 6.6 µM; 270 tested, 6% active;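 active = inhibition above 50%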;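 note: 0% = DMSO wells and 100% = nicardipine pump inhibitor wells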
IgMXP3 autofluor = counter-screen for ABCG2 inhibitors: compound fluorescence in IgMXP3 cells. 270 tested, 30% active. AID 1480. compound autofluorescence 488/530 nm, flow; hits give high values. shares compounds with ABCG2 block. fluorescence at 6.6 µM;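 active = fluorescence in ABCG2-expressing cells above the plate's control-well mean plus 3 SD, cut at about 15 in these data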;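 note: median cell fluorescence with compound minus that of DMSO-treated control cells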
CCRF-Adr fluor = CCRF-Adr autofluorescence flag for ABCB1 confirmation; shares compounds with ABCG2 block; CCRF-Adr cells, compound autofluorescence 488/530 nm, flow cytometry; hits give high values; fluorescence at 6.6 µM; 270 tested, 30% active; AID 1483;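 active = fluorescence beyond the plate control mean plus 3 SD, with a fluorescence-to-maximum score over 2, cut at about 25 in these data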
ROMK hit retest = human ROMK channel modulation, retest confirmation. 3,000 tested, 54% active. shares compounds with ROMK primary. AID 1917. normalized thallium flux (F/F0 slope) at 10 µM. ROMK thallium flux, fluorescence ratio; hits give low values;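 active = Flux at 10 µM at least 3 SD below or above vehicle control mean in one or both replicates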
Starred values were filed as active, the others as inactive; . = no result given.

SMILES	ABCG2 block	ABCB1 block	Calb biofilm kill	ROMK primary	zfTRPN1 agonist	TRPML3 ag	ABCB1 confirm	ABCG2 single pt	IgMXP3 autofluor	CCRF-Adr fluor	others
COCCn1c(SCc2csc(-c3ccccc3)n2)nc2ccccc21	80.3	3.3	.	-1.58	3.9	1.5	-13.1	4.8	14.7*	72.3*
COc1ccc(CNC(=O)COC(=O)c2cncc(Br)c2)cc1	3.7	0.9	34.7	0.0731	-0.5	-0.6	.	.	.	.	ROMK hit retest=0.0774
Cc1cccc(NC(=O)CSc2nnc(NC(=O)c3ccco3)s2)c1	2.1	0.5	11.9	-0.903	0.3	0.5	.	.	.	.
CCn1c(SCc2ccccc2Cl)nc2nc3c(cc2c1=O)CCCC3	92.5*	21.2	12.6	.	0.5	0.6	17.9	16.2	15.3*	6.21
COc1ccc2cc(C(=O)OC(C)C)sc(=O)c2c1OC	86.6*	2.0	.	.	-1.3	-0.6	0.6	60.1*	-1.89	-3.84
Cc1cccc(C2c3[nH]c4ccccc4c3CCN2C(=O)c2ocnc2C)n1 (centres undefined)	52.6	0.8	16.4	.	-0.5	-0.9	.	.	.	.
CC1CCCN(CC(O)COC(c2ccccc2)c2ccccc2)C1 (centres undefined)	0.1	0.1	8.0	-1.89	1.3	0.8	.	.	.	.
COc1ccc(OCC(=O)Nc2ccccc2C(=O)N2CCOCC2)cc1	0.0	59.6*	19.5	2.97*	-0.5	0.5	0.8	4.1	0.36	-1.19	ROMK hit retest=0.0804
Cn1c(=S)[nH]c2c(c1=O)C(C)(C)Cc1ccccc1-2	-2.5	-1.1	10.8	1.88	1.9	0.8	.	.	.	.
Cc1ccccc1-n1c(SCC(=O)Nc2ccccc2)nc2nc3c(cc2c1=O)CCCC3	35.9	45.6*	18.2	-0.34	-0.3	-0.5	47.7	23.5	0.71	91.2*
CCn1c(SCC(=O)NCc2ccccc2)nc2nc3c(cc2c1=O)CCCC3	17.1	3.1	4.3	0.964	2.2	0.3	.	.	.	.
C=CCn1c(SCCN2CCCC2)nc2c([nH]c3ccccc32)c1=O	2.0	1.0	20.5	.	0.6	0.0	.	.	.	.
Cc1ccc2c(c1)C1CN(C)CCC1N2C(=S)NC(=O)c1ccc(Cl)cc1Cl (centres undefined)	.	.	10.7	.	1.3	0.2	.	.	.	.
O=C(Nc1cccc(Cl)c1)Nc1ccc2c(c1)OCO2	74.0	0.9	.	.	3.6	4.8	10.5	18.0	8.66	11.5
N#C/C(=C/c1ccc(N2CCCCC2)o1)C(=O)Nc1ccc(Cl)cc1	82.3*	44.6*	.	.	28.2*	38.8*	-47.9	-66.2	171*	118*	ROMK hit retest=0.0482*
CCN1C(=O)/C(=C/c2ccc(N3CCCC3)cc2)NC1=S	78.7	22.8	-3.2	-0.555	41.9*	10.6	18.9	7.1	20.2*	43.6*
Cc1ccc(CN(CC(=O)NC(C)(C)C)C(=O)CNC(=O)c2cccs2)cc1	0.3	0.1	10.0	0	-1.1	0.0	.	.	.	.
CC(C)NC(=S)N1CCN(Cc2ccc3c(c2)OCO3)CC1	2.1	0.5	-2.4	0.715	-0.9	1.7	.	.	.	.
CCCN1C(=O)/C(=C/c2c(NCCCOC(C)C)nc3c(C)cccn3c2=O)SC1=S	89.1*	61.5*	.	.	2.5	1.0	-3.4	-12.3	141*	178*	ROMK hit retest=0.0546*
COc1ccc(S(=O)(=O)c2cnc3ccc(OC)cc3c2N2CCC3(CC2)OCCO3)cc1	92.3*	18.7	12.9	.	2.3	0.4	24.9	21.9	6.76	9.11	ROMK hit retest=0.0503*

Bioassay records deposited in PubChem BioAssay by several laboratories.
